Screening results (PubChem BioAssay)
eIF4E 4G PPI = blocks eIF4E binding to eIF4G. inhibition, % at 21.7 µM. TR-FRET eIF4E-eIF4GI(517-606) binding, 2 h. P63073+Q04637. 220,000 tested, 0.37% active;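 active = inhibition above about 30%, limit read from the data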
Calb biofilm kill = mixture kills Candida albicans biofilm cells | C. albicans biofilm persisters + clotrimazole, fluorescence viability; primary screen in compound mixtures of four per well | inhibition, % at 7.6 µM | 120,000 tested, 0.02% active | AID 1242;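 active = inhibition above 30.3% in the primary screen of four-compound pools, then above 30% when the compound was retested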;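 also: compounds exposed to preformed 24 h biofilms for 48 h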
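Incubation: 24 h biofilm formation, then 48 h compound exposure, 37 °C | Material: C. albicans biofilms | Buffer or medium: RPMI/MOPS medium, pH 7.0 | Measured by: 2-h Alamar Blue fluorescence, 535/590 nm excitation/emission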
PERK inhibitor = inhibitors of human PERK kinase. AID 1416. inhibition, % at 5.6 µM. 220,000 tested, 0.17% active. Q9NZJ5. CHO PERK-DD fusion, SEAP luminescence translation reporter;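 active = inhibition above the mean inhibition of all tested compounds plus 3 SD, set separately per screening campaign, cut at about 2.9% in these data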;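 also: PERK kinase domain activated by AP20187 dimerizer at 100 nM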
Hck Nef HTS = blocks Nef-activated human Hck kinase. Recombinant Hck-YEEI plus Nef, Z-Lyte FRET kinase assay. inhibition, % at 20 µM. 220,000 tested, 0.68% active;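 active = Hck-Nef kinase inhibition above about 50%, limit read from the data; inactive = inhibition below that limit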
Target sequence (P08631 whole entry, looked up): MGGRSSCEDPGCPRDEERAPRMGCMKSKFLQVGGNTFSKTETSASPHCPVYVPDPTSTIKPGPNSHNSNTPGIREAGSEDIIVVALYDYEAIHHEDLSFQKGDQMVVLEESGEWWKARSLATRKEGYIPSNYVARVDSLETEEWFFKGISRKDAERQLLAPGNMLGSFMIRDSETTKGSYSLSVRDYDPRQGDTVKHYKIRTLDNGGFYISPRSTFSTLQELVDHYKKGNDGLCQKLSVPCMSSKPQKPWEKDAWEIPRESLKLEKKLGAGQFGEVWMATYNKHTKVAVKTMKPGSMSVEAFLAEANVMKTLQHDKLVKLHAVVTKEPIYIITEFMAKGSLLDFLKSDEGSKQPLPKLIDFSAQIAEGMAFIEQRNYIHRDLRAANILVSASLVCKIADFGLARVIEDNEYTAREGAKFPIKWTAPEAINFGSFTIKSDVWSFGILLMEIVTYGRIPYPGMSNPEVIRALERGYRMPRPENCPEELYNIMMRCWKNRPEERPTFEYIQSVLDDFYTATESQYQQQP
p97 inhibitor = inhibitors of human p97 ATPase; inhibition, % at 8 µM; 220,000 tested, 0.42% active; recombinant p97 ATPase, Kinase-Glo ATP luminescence, 3 h; P55072; in the data active = inhibition above about 15%
14-3-3 Bad PPI = disrupts binding of bovine 14-3-3 zeta to phospho-Bad peptide; TR-FRET 14-3-3zeta/Dy647-pBad peptide displacement, 1 h; 220,000 tested, 0.71% active; inhibition, % at 21.7 µM;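 active = inhibition above about 70%, limit read from the data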
p97 confirm = human p97 ATPase inhibition, confirmation; AID 1517; shares compounds with p97 inhibitor; recombinant p97 ATPase, Kinase-Glo ATP luminescence; 760 tested, 44% active; inhibition, % at 8 µM;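 active = percent inhibition of p97 ATPase above a set limit, the primary screen's mean plus 3 SD, cut at about 15% in these data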
Numbers stand for hits; i = inactive; nt = not tested or not shown. Shown are actives, neighbours in structure and some others; about 2.2% of the full set was active somewhere.

SMILES	eIF4E 4G PPI	Calb biofilm kill	PERK inhibitor	Hck Nef HTS	p97 inhibitor	14-3-3 Bad PPI	p97 confirm
O=C(NC1CCCCC1)C(=S)NC1CCCCC1	i	i	i	i	i	i	nt
O=C(Cc1nnc(NC(=O)Nc2ccccc2F)s1)NCc1ccccc1	i	i	i	i	i	i	nt
Nc1c(C(=O)O)sc2nc(-c3ccccc3)cc(-c3ccccc3)c12	i	i	i	i	23	i	i
COc1ccc(Cl)cc1NC(=O)CC(C)=O	i	nt	i	i	17	i	i
COC(=O)/C=C1/S/C(=N/NC(=O)c2ccc(Cl)cc2Cl)NC1=O	i	i	i	i	22.4	i	21.2
Cc1cc(C)cc(-n2c(C)cc(/C=N\NC(=O)COc3cccc4cccnc34)c2C)c1	i	i	i	i	i	i	nt
FC(F)(F)c1ccc(Cl)c(-n2c(-c3cc(C4CC4)[nH]n3)n[nH]c2=S)c1	i	i	i	i	i	i	nt
CC(=O)Nc1cccc(-c2nc3ccccc3s2)c1	i	i	i	i	i	i	nt
Cc1nn2c(N)c(C#N)cnc2c1-c1ccc(Cl)cc1	i	nt	i	i	i	i	nt
CCOc1cc(/C=C2/C(=O)N(c3ccccc3)N=C2C)ccc1OC(=O)c1ccco1	i	nt	i	i	27	i	i
C[C@@H]1CC=C[C@H]2[C@H]1C(=O)N(Cc1ccccc1)[C@H]2c1cccc([N+](=O)[O-])c1	i	i	nt	i	nt	i	nt
COc1ccc(/C=C2/C(=O)N(Cc3ccccc3)N=C2C)cc1	i	i	i	i	32.7	i	i
Clc1c(Cl)c(Cl)c2n[nH]nc2c1Cl	i	i	i	i	18.9	i	15.3
Cc1cccc(OCc2nc(-c3ccccn3)n[nH]2)c1	i	nt	i	i	i	i	nt
CCCCOC(=O)C1C2C=C[C@]3(CN(CCCOC)C(=O)[C@H]13)O2 (stereo partly drawn)	i	nt	3.4	i	i	i	nt
Cc1ccc(C(=O)c2c(C)oc3c2C(=O)C(=O)c2ccccc2-3)cc1	i	nt	i	i	22	i	20
C#CCOCCOCCOCCNc1nc(N2CCN(C(=O)[C@H](Cc3ccc(O)cc3)n3cc([C@@H](N)C(C)CC)nn3)CC2)nc(N2CCN(C(=O)[C@H](Cc3cc4ccccc4[nH]3)n3cc([C@@H](N)CC(C)C)nn3)CC2)n1 (stereo partly drawn)	i	i	i	i	22.0	i	i
CC1=Nc2ccccc2/C1=C/c1c(N)n2c(S(=O)(=O)CC(C)C)nsc2nc1=O	i	i	i	i	18	i	39
Cc1ccc(CN2CCN(CC(=O)NCCCN3CCN(c4ccc(F)cc4)CC3)C2=O)cc1	i	nt	i	i	i	i	nt
N#CCc1nc2ccccc2c(=O)[nH]1	i	i	i	i	i	i	nt
Cn1c(-c2ccccc2)c(C(=O)CCl)c2ccccc21	i	i	i	i	34	i	34
CC(C)CCNC(=O)CCCn1c(=O)[nH]c2ccc(Br)cc2c1=O	i	nt	i	i	i	i	nt
Cc1cc(OC(=O)c2ccc(S(=O)(=O)N(C)C)cc2)c([N+](=O)[O-])c(=O)[nH]1	i	i	i	i	16	i	i
O=C(Cn1ccc(C(F)(F)F)n1)Nc1cccc(S(=O)(=O)N2CCCCC2)c1	i	i	i	i	i	i	nt
Cc1ccc(NC2=NCCC2)cc1Cl	i	i	i	i	i	i	nt
SMILES	eIF4E 4G PPI	Calb biofilm kill	PERK inhibitor	Hck Nef HTS	p97 inhibitor	14-3-3 Bad PPI	p97 confirm
CC(C(=O)Nc1ccccc1-c1ccccc1)N1CCN(C(=O)c2ccccc2)CC1 (stereo not drawn)	i	i	i	i	i	i	nt
COc1ccc(NC(=O)Cc2ccc(Cl)c(Cl)c2)cn1	i	i	i	i	i	i	nt
COc1c2ccccc2c(OC)c2ccccc12	i	i	i	i	i	i	nt
O=C(O)c1ccc(NS(=O)(=O)c2ccc3c(c2)C2C=CCC2C(c2ccccc2F)N3)cc1 (stereo not drawn)	i	i	i	i	32	i	37
O=C(Nc1ncc(Cl)cc1Cl)c1c(F)cccc1Cl	i	i	i	i	i	i	nt
CC1=Nc2ccccc2/C1=C/c1sc(=N)n(-c2nccs2)c1O	i	nt	i	i	29	i	36
CCN(C(=O)COC(=O)/C=C/c1cccc([N+](=O)[O-])c1)c1ccccc1	i	i	i	i	i	i	nt
CC1=NN(c2ccccc2)C(=O)/C1=C/c1cccs1	i	i	i	i	17	i	i
CCOc1ccc(OCc2cccc(C(=O)Nc3ccc(CN4CCCCC4)cc3)c2)cc1	i	i	i	i	i	i	nt
CCCC(=O)c1c[nH]c(C(=O)NCCCN2CCOCC2)c1	i	nt	i	i	i	i	nt
O=C1CC(=C(c2ccccc2)c2ccccc2)C(=O)N1CCCCN1CCN(c2ccccc2)CC1	i	nt	i	i	i	76	nt
CN1N=C(C(F)(F)F)CC1=O	i	i	i	i	i	i	nt
Cn1cnnc1SCc1ccccc1Br	i	nt	i	i	i	i	nt
O=c1[nH]c(=O)n(C2CCCO2)cc1F (stereo not drawn)	i	i	i	i	20.1	i	i
Clc1ccc(CCNc2ncnc3nc[nH]c23)cc1	i	nt	i	i	i	i	nt
COc1cc(S(=O)(=O)NCC2CCCO2)ccc1Br (stereo not drawn)	i	nt	i	i	i	i	nt
CC(NC(=O)Nc1ccc(O)cc1)(C(F)(F)F)C(F)(F)F	i	nt	i	i	30	i	i
CC(C)(C)C(=O)Cn1ncc(Br)c(Br)c1=O	i	i	i	i	i	i	nt
CCCc1cc(=O)oc2c(CN3CCN(C)CC3)c(O)c(Cl)cc12	i	nt	nt	nt	nt	i	nt
O=[N+]([O-])c1ccc2c(c1)c(-c1ccccc1)nc1nncn12	i	i	i	i	34	i	i
CC(C)Oc1cccc(C(=O)C2CCCN(Cc3cnc(N4CCOCC4)s3)C2)c1 (stereo not drawn)	i	i	i	i	i	i	nt
CN(C)CC(c1ccccc1)c1ccccc1	i	i	4.3	i	i	i	nt
COc1ccc(S(=O)(=O)O/N=C2\CCCc3ccccc32)cc1	i	nt	i	i	18	i	i
COc1cc(/C=C2/C(=O)ON=C2c2ccccc2)ccc1O	i	i	i	i	i	i	nt
O=C1C=C(NCc2ccccc2)c2ccccc2C1=O	i	i	i	i	48	i	33
NS(=O)(=O)c1ccc(CCNC(=O)CCCn2c(=O)[nH]c3ccc(Br)cc3c2=O)cc1	i	i	i	i	26.3	i	i
CC(C)(C)OC(=O)N/N=C/c1cccn1-c1ccc([N+](=O)[O-])cc1	i	i	i	i	16.3	i	i
O=C(NCCC1CC1(Cl)Cl)Nc1ccccc1 (stereo not drawn)	i	i	i	i	23	i	i
